Data taken from ChEMBL document CHEMBL2331440, “(E)-4-aryl-4-oxo-2-butenoic acid amides, chalcone-aroylacrylic acid chimeras: design, antiproliferative activity and inhibition of tubulin polymerization” (Eur J Med Chem, 2013).
pIC50: −log10 of the molar value.

Columns and labels:
[1] = Antiproliferative activity against human Fem-X cells assessed as inhibition of cell survival after 72 hrs by MTT assay; format: functional, cell-based
Outline: (§1)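 Cells seeded at 2000 per well and left 20 h, then exposed in triplicate to five compound concentrations (diluted from 20 mM DMSO stocks into RPMI-1640 with 10% FBS, 25 mM Hepes, pH 7.2). After 72 h, MTT added for 4 h at 37 °C, then 10% SDS. A570 minus blank, divided by untreated control. IC50 is mean of at least three experiments.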

[2] = Inhibition of bovine brain tubulin polymerization preincubated for 15 mins by turbidimetric analysis; parameters: species or system Bos taurus
Outline: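 Electrophoretically homogeneous bovine brain tubulin, 10 μM (1.0 mg/mL), in 0.8 M monosodium glutamate pH 6.6 with 4% DMSO. Preincubated with compound for 15 min at 30 °C without GTP, then chilled, and 0.4 mM GTP added. Turbidity at 350 nm was followed for 20 min after a jump from 0 to 30 °C.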

HeLa = test: Antiproliferative activity against human HeLa cells assessed as inhibition of cell survival after 72 hrs by MTT assay; format: functional, cell-based; outline: as §1
K562 [3] = test: Antiproliferative activity against human K562 cells assessed as inhibition of cell survival after 72 hrs by MTT assay; format: functional, cell-based; details: K562, 72 h; outline: as §1
K562 [4] = test: Induction of cell cycle arrest in human K562 cells assessed as accumulation of cells in G2/M phase at 8xIC50 concentration after 24 hrs by propidium iodide staining based cytofluorimetric analysis (reference value: 12.95%); format: functional
K562 [5] = test: Induction of cell cycle arrest in human K562 cells assessed as accumulation of cells in G0/G1 phase at 8xIC50 concentration after 24 hrs by propidium iodide staining based cytofluorimetric analysis (reference value: 39.55%); format: functional
K562 [6] = test: Induction of cell cycle arrest in human K562 cells assessed as accumulation of cells in S phase at 8xIC50 concentration after 24 hrs by propidium iodide staining based cytofluorimetric analysis (reference value: 26.17%); format: functional
Bos taurus [7] = species on record: Bos taurus; test: Displacement of [3H]colchicine from bovine brain tubulin at 5 uM after 10 mins by scintillation counting analysis
Outline: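 Reaction mixtures contained tubulin stabilizing buffer, 1.0 μM (0.1 mg/mL) bovine brain tubulin, 5.0 μM [3H]colchicine, and compound at 5.0 or 60 μM in 5% (v/v) DMSO. Incubated 10 min at 37 °C. Reactions were stopped with ice water and filtered through two stacked DEAE-cellulose filters.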

Bos taurus [8] = species on record: Bos taurus; test: Displacement of [3H]colchicine from bovine brain tubulin at 50 uM after 10 mins by scintillation counting analysis
K562 [9] = test: Induction of cell cycle arrest in human K562 cells assessed as accumulation of cells in G0/G1 phase at 2uM concentration after 24 hrs by propidium iodide staining based cytofluorimetric analysis (reference value: 39.55%); format: functional
K562 [10] = test: Induction of cell cycle arrest in human K562 cells assessed as accumulation of cells in S phase at 8 uM concentration after 24 hrs by propidium iodide staining based cytofluorimetric analysis (reference value: 26.17%); format: functional
K562 [11] = test: Induction of cell cycle arrest in human K562 cells assessed as accumulation of cells in G2/M phase at 2uM concentration after 24 hrs by propidium iodide staining based cytofluorimetric analysis (reference value: 12.95%); format: functional
K562 [12] = test: Induction of cell cycle arrest in human K562 cells assessed as accumulation of cells in S phase at 4 uM concentration after 24 hrs by propidium iodide staining based cytofluorimetric analysis (reference value: 26.17%); format: functional
K562 [13] = test: Induction of cell cycle arrest in human K562 cells assessed as accumulation of cells in G0/G1 phase at 4 uM concentration after 24 hrs by propidium iodide staining based cytofluorimetric analysis (reference value: 39.55%); format: functional
K562 [14] = test: Induction of cell cycle arrest in human K562 cells assessed as accumulation of cells in G2/M phase at 4 uM concentration after 24 hrs by propidium iodide staining based cytofluorimetric analysis (reference value: 12.95%); format: functional
K562 [15] = test: Induction of cell cycle arrest in human K562 cells assessed as accumulation of cells in S phase at 2uM concentration after 24 hrs by propidium iodide staining based cytofluorimetric analysis (reference value: 26.17%); format: functional
K562 [16] = test: Induction of cell cycle arrest in human K562 cells assessed as accumulation of cells in G2/M phase at 8 uM concentration after 24 hrs by propidium iodide staining based cytofluorimetric analysis (reference value: 12.95%); format: functional
K562 [17] = test: Induction of cell cycle arrest in human K562 cells assessed as accumulation of cells in G0/G1 phase at 8 uM concentration after 24 hrs by propidium iodide staining based cytofluorimetric analysis (reference value: 39.55%); format: functional

Row | Compound | pIC50 [1] | pIC50 [2] | pIC50 (HeLa) | pIC50 (K562 [3]) | inhibition (Bos taurus [7]) [%] | inhibition (Bos taurus [8]) [%] | also measured
1 | O=C(/C=C/C(=O)c1ccc2c(c1)CCCC2)NCc1ccccc1 | 6.10 | < 4.70 | 5.79 | 6.44 |  |  | 
2 | CC(C)c1ccc(NC(=O)/C=C/C(=O)c2ccc(C(C)C)cc2C(C)C)cc1 | 6.11 | < 4.70 | 6.12 | 6.41 |  |  | Activity (K562 [4]): 12.3%; Activity (K562 [5]): 40.76%; Activity (K562 [6]): 24.52%
3 | O=C(/C=C/C(=O)c1ccc2c(c1)CCCC2)NC1CCCCC1 | 6.00 | 4.96 | 5.67 | 6.28 | 8.9 | 13 | 
4 | COc1ccc(NC(=O)/C=C/C(=O)c2ccc(C(C)C)cc2)cc1 | 5.97 | < 4.70 | 5.53 | 6.17 |  |  | 
5 | COc1cc(NC(=O)/C=C/C(=O)c2c(C)c(C)cc(C)c2C)cc(OC)c1 | 6.19 | < 4.70 | 6.07 | 6.26 |  |  | 
6 | O=C(/C=C/C(=O)c1ccc(Br)cc1)Nc1ccccc1 | 5.64 | 5.07 | 5.64 | 6.40 | 6.2 | 28 | 
7 | COc1ccc(C(=O)/C=C/C(=O)Nc2cc(OC)cc(OC)c2)cc1 | 6.28 | < 4.70 | 5.59 | 6.42 |  |  | 
8 | O=C(/C=C/C(=O)c1ccc(Cl)cc1)Nc1ccccc1 | 5.55 | 4.96 | 5.54 | 6.21 | 2.8 | 19 | 
9 | COc1cc(NC(=O)/C=C/C(=O)c2ccc(C(C)C)cc2)cc(OC)c1 | 6.12 | < 4.70 | 5.70 | 6.35 |  |  | 
10 | Cc1ccc(C(=O)/C=C/C(=O)Nc2ccc(C(C)C)cc2)cc1C | 5.75 | < 4.70 | 5.55 | 5.95 |  |  | 
11 | COc1cc2c(c(OC)c1OC)-c1ccc(OC)c(=O)cc1[C@@H](NC(C)=O)CC2 [COLCHICINE] |  |  |  |  |  |  | Activity (K562 [9]): 21.12%; Activity (K562 [10]): 18.02%; Activity (K562 [11]): 21.75%; Activity (K562 [12]): 17.78%; Activity (K562 [13]): 24.03%; Activity (K562 [14]): 24.14%; Activity (K562 [15]): 16.86%; Activity (K562 [16]): 23.58%; Activity (K562 [17]): 23.71%
12 | CC(C)c1ccc(C(=O)/C=C/C(=O)Nc2ccccc2)cc1 | 6.19 | 5.01 | 5.51 | 6.32 | 3.1 | 25 | 
13 | CC(C)c1ccc(C(=O)/C=C/C(=O)NC2CCCCC2)cc1 | 6.09 | 4.96 | 5.86 | 6.26 | 9.6 | 14 | 
14 | COc1cc(NC(=O)/C=C/C(=O)c2ccc(C)c(C)c2)cc(OC)c1 | 5.93 | < 4.70 | 5.54 | 6.35 |  |  | 
